Source: ChEMBL document CHEMBL1287727, “Structure and biological evaluation of novel cytotoxic sterol glycosides from the marine red alga Peyssonnelia sp” (Bioorg Med Chem, 2010)
pIC50: −log10 of the molar value. In brackets after ≈: the same amount, converted by molar mass. Activity calls are given as the source filed them. The calls are words filed in the database; no cut-off is given here.

Experiments:
[1] = tested on: MDA-MB-231; assay: Cytotoxicity against human MDA-MB-231 cells after 72 hrs by MTS assay; assay type: functional, cell-based; conditions: MDA-MB-231, 72 h
[2] = tested on: PC-3; assay: Cytotoxicity against human PC3 cells after 72 hrs by MTS assay; assay type: functional, cell-based; conditions: PC-3, 72 h
[3] = tested on: DU-4475; assay: Cytotoxicity against human DU4475 cells after 72 hrs by MTS assay; assay type: functional, cell-based; conditions: DU-4475, 72 h
[4] = tested on: MDA-MB-468; assay: Cytotoxicity against human MDA-MB-468 cells after 72 hrs by MTS assay; assay type: functional, cell-based; conditions: MDA-MB-468, 72 h
[5] = Cytotoxicity against human LNCaP-FGC cells after 72 hrs by MTS assay; assay type: functional, cell-based; conditions: LNCaP-Clone-FGC
[6] = tested on: HCT-116; assay: Cytotoxicity against human HCT116 cells after 72 hrs by MTS assay; assay type: functional, cell-based; conditions: HCT-116, 72 h
[7] = tested on: DU-145; assay: Cytotoxicity against human DU145 cells after 72 hrs by MTS assay; assay type: functional, cell-based; conditions: DU-145, 72 h
[8] = tested on: BT-549; assay: Cytotoxicity against human BT549 cells after 72 hrs by MTS assay; assay type: functional, cell-based; conditions: BT-549, 72 h
[9] = Cytotoxicity against human A2780DDP cells after 72 hrs by MTS assay; assay type: functional, cell-based
[10] = tested on: A549; assay: Cytotoxicity against human A549 cells after 72 hrs by MTS assay; assay type: functional, cell-based; conditions: A549, 72 h
[11] = tested on: CCRF-CEM; assay: Cytotoxicity against human CCRF-CEM cells after 72 hrs by MTS assay; assay type: functional, cell-based
[12] = tested on: Candida albicans; assay: Antifungal activity against amphotericin-resistant Candida albicans ATCC 90873; assay type: functional
[13] = tested on: Plasmodium falciparum; assay: Antimalarial activity against Plasmodium falciparum; assay type: functional, organism-based
Summary of the method: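 Parasite proliferation was read out with a SYBR Green-based assay.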

[14] = Cell cycle arrest in human A2780DDP cells at 10 uM after 48 hrs using propidium iodine staining by flow cytometry; assay type: functional, cell-based
Summary of the method: (§1)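 A2780/DDP-S ovarian cancer cells were treated at 1.0, 3.0 and 10 µM for 24 or 48 h. DNA was stained with propidium iodide and cell-cycle distribution was analysed by flow cytometry.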

[15] = species on record: Homo sapiens; assay: Induction of apoptosis in human A2780DDP cells assessed as PARP cleavage at 10 uM after 48 hrs by flow cytometry; assay type: functional, cell-based
[16] = tested on: Enterococcus faecium; assay: Antibacterial activity against vancomycin-resistant Enterococcus faecium ATCC 700221; assay type: functional
[17] = Cell cycle arrest in human A2780DDP cells at 10 uM after 24 hrs using propidium iodine staining by flow cytometry; assay type: functional, cell-based; summary of the method: as §1
[18] = tested on: Staphylococcus aureus; assay: Antibacterial activity against methicillin-resistant Staphylococcus aureus ATCC 33591; assay type: functional
[19] = tested on: Mycobacterium tuberculosis; assay: Antimicrobial activity against Mycobacterium tuberculosis H37Rv by microplate alamar blue assay; assay type: functional, organism-based
Summary of the method: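 M. tuberculosis H37Rv (ATCC 27294) tested by microplate alamar blue assay.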

[20] = species on record: Homo sapiens; assay: Induction of apoptosis in human A2780DDP cells assessed as PARP cleavage at 10 uM after 24 hrs by flow cytometry; assay type: functional, cell-based
Summary of the method: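 A2780/DDP-S ovarian cancer cells were exposed at 1.0, 3.0 and 10 µM for 24 or 48 h. Apoptosis was scored by flow cytometry as the presence of cleaved PARP, a marker of caspase activation.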

Compound | pIC50 [1] | pIC50 [2] | pIC50 [3] | pIC50 [4] | pIC50 [5] | pIC50 [6] | pIC50 [7] | pIC50 [8] | pIC50 [9] | pIC50 [10] | pIC50 [11] | MIC [12] [µg/mL] | pIC50 [13] | Activity [14] | Activity [15] | Activity [16] [µg/mL] | Activity [17] | Activity [18] [µg/mL] | pIC50 [19] | Activity [20]
CC(C)CCC[C@@H](C)[C@H]1CC[C@H]2[C@@H]3CCC4=C[C@@H](O)CC[C@]4(C)[C@H]3CC[C@]12C | < 4.60 | < 4.60 | < 4.60 | < 4.60 | < 4.60 | < 4.60 | < 4.60 |  |  |  |  |  |  |  |  |  |  |  |  | 
CC(C)CCC[C@@H](C)[C@H]1CC[C@H]2[C@@H]3CCC4=CC(=O)CC[C@]4(C)[C@H]3CC[C@]12C [4-CHOLESTEN 3-ONE] | 4.87 | < 4.60 | 5.17 | 5.22 | 5.22 | 5.02 | 4.69 |  |  |  |  |  |  |  |  |  |  |  |  | 
CC(C)CCC[C@@H](C)[C@H]1CC[C@H]2[C@@H]3CCC4=CC(=O)CC[C@]4(CO)[C@H]3CC[C@]12C | 4.65 | 5.71 | 6.00 | 5.40 | 4.81 | 4.68 | 5.30 |  |  |  |  |  |  |  |  |  |  |  |  | 
CC(=O)N[C@H]1[C@H](OC[C@]23CC[C@H](O)C=C2CC[C@@H]2[C@@H]3CC[C@]3(C)[C@@H]([C@H](C)CCCC(C)C)CC[C@@H]23)O[C@H](CO)[C@@H](O)[C@@H]1O | 4.99 | 5.02 | 5.21 | 5.15 | 4.67 | < 4.60 | < 4.60 | 5.00 | 5.05 | < 4.60 | 4.97 |  |  |  |  |  |  |  |  | 
CC(C)CCC[C@@H](C)[C@H]1CC[C@H]2[C@@H]3CCC4=C[C@@H](O)CC[C@]4(CO[C@@H]4O[C@H](CO)[C@@H](O)[C@H](O)[C@H]4O)[C@H]3CC[C@]12C | 4.77 | < 4.60 | 5.22 | 5.17 | 4.62 | < 4.60 | < 4.60 | 4.93 | < 4.60 | < 4.60 | 5.01 |  |  |  |  |  |  |  |  | 
CC(=O)N[C@H]1[C@H](OC[C@]23CCC(=O)C=C2CC[C@@H]2[C@@H]3CC[C@]3(C)[C@@H]([C@H](C)CCCC(C)C)CC[C@@H]23)O[C@H](CO)[C@@H](O)[C@@H]1O | 6.00 | 5.62 | 5.61 | 6.15 | 5.83 | 5.65 | 5.87 | 5.91 | 5.87 | 6.01 | 5.84 | 25 (≈ 41.4 µM) | < 4.40 | inactive | inactive | 12.5 | inactive | 3.1 | < 4.40 | 
CC(C)CCC[C@@H](C)[C@H]1CC[C@H]2[C@@H]3CCC4=CC(=O)CC[C@]4(CO[C@@H]4O[C@H](CO)[C@@H](O)[C@H](O)[C@H]4O)[C@H]3CC[C@]12C | 5.90 | 5.46 | 5.89 | 6.07 | 5.47 | 5.50 | 5.88 | 5.90 | 5.86 | 6.03 | 5.71 | 25 (≈ 44.4 µM) | < 4.40 | inactive | inactive | 6.3 | inactive |  | < 4.40 | inactive
